Measured values reported in ChEMBL document CHEMBL1152631, “Design, synthesis, and preliminary studies of the activity of novel derivatives of N-cinnamoyl-L-aspartic acid as inhibitors of aminopeptidase N/CD13” (Bioorg Med Chem, 2009).
One block for each compound: values may come before it.

Legend:
[1] = target: 72 kDa type IV collagenase (Homo sapiens, UniProt P08253); experiment: Inhibition of MMP2
Summary of the method: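 Gelatinase A (MMP-2) with synthetic substrate and inhibitor in sodium borate (50 mmol/l, pH 8.5), incubated 30 min at 37 °C. Then 0.03% TNBS added for a further 20 min and absorbance read at 450 nm.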

[2] = target: T1, Aminopeptidase N (Sus scrofa, UniProt P15145); experiment: Inhibition of porcine kidney microsome APN assessed as L-Leu-p-nitroanilide hydrolysis
T1 sequence (P15145 whole entry): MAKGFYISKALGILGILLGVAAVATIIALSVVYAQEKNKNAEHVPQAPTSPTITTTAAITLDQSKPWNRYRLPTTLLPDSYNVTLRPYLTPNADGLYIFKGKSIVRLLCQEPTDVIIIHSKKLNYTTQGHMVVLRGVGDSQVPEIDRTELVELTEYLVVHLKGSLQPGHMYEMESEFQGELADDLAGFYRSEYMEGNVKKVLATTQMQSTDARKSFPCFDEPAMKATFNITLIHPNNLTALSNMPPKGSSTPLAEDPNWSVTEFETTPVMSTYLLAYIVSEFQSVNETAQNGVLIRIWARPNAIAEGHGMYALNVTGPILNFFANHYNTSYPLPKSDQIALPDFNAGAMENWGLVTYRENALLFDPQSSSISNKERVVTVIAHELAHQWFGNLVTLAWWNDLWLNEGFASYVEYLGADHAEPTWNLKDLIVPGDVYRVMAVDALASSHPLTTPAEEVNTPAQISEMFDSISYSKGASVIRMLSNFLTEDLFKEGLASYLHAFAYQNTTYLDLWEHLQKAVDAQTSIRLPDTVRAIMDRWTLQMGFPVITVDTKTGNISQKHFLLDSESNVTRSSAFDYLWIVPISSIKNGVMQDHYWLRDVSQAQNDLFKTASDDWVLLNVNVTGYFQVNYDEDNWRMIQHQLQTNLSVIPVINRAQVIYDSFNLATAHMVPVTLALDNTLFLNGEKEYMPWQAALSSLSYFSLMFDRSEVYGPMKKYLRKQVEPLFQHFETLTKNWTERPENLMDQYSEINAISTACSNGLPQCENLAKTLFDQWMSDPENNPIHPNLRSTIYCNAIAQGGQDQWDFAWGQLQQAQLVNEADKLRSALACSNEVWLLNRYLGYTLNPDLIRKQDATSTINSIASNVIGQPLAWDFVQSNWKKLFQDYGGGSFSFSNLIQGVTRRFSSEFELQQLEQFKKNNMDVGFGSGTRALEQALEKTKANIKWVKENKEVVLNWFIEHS
Summary of the method: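 Porcine kidney microsomal aminopeptidase, 4 mg/ml final, in PBS pH 7.2 at 37 °C. Inhibitor solutions made in assay buffer and adjusted to pH 7.5, preincubated with enzyme 30 min at room temperature.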

[3] = system: HL-60; experiment: Antiproliferative activity against human HL60 cells after 48 hrs by MTT assay; assay type: functional, cell-based; conditions: HL-60, 48 h
Summary of the method: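 HL-60 cells kept in RPMI1640 with 10% FBS at 37 °C, 5% CO2. Seeded 10,000 cells per well, grown 4 h, then exposed to 1600, 800, 400, 200 or 100 µg/ml for 48 h. Added 0.5% MTT, incubated 4 h, dissolved formazan in DMSO and read OD at 570 nm. Mean and SE of five independent experiments.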

Sequence of 72 kDa type IV collagenase (P08253 whole entry): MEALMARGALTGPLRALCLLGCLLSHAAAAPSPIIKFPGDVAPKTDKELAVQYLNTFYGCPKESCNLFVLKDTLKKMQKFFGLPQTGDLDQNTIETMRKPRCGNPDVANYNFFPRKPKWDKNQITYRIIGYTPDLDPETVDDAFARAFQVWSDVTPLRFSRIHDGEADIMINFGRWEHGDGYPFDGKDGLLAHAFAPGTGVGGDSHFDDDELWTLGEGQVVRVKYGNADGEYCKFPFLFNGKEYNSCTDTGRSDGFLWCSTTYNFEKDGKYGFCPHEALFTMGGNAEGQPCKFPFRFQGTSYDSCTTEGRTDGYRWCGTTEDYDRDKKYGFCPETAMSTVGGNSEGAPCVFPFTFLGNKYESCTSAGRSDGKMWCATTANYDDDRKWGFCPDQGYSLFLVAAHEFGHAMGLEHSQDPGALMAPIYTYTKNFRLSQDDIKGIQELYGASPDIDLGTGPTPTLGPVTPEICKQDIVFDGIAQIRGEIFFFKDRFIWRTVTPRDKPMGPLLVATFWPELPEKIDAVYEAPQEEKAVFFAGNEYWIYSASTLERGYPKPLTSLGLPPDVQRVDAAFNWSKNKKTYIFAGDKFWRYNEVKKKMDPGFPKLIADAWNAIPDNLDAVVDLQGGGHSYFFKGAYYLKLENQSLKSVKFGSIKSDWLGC

SMILES: O=C(/C=C/c1ccccc1)N[C@H](CC(=O)Nc1ccc([N+](=O)[O-])cc1)C(=O)NO
- IC50 [2]: 189 µM

SMILES: O=C(/C=C/c1ccccc1)N[C@H](CC(=O)Nc1cccc(Cl)c1)C(=O)O
- IC50 [2]: 719 µM

SMILES: O=C(/C=C/c1ccccc1)N[C@H](CC(=O)Nc1ccccc1Cl)C(=O)O
- IC50 [2]: 263 µM

SMILES: CC(C)NC(=O)C[C@@H](NC(=O)/C=C/c1ccccc1)C(=O)NO
- IC50 [2]: 65.9 µM

SMILES: CCCCCCCCCCCCNC(=O)C[C@@H](NC(=O)/C=C/c1ccccc1)C(=O)NO
- IC50 [1]: > 1000 µM
- IC50 [2]: 438 µM

SMILES: O=C(/C=C/c1ccccc1)N[C@H](CC(=O)Nc1cccc([N+](=O)[O-])c1)C(=O)NO
- IC50 [1]: > 1000 µM
- IC50 [2]: 1440 µM

SMILES: CCCCCCCCCCCCNC(=O)C[C@@H](NC(=O)/C=C/c1ccccc1)C(=O)O
- IC50 [2]: 962 µM

SMILES: CCCCCCNC(=O)C[C@@H](NC(=O)/C=C/c1ccccc1)C(=O)NO
- IC50 [1]: 179 µM
- IC50 [2]: 18.1 µM

SMILES: O=C(/C=C/c1ccccc1)N[C@H](CC(=O)Nc1cccc(Cl)c1)C(=O)NO
- IC50 [1]: > 1000 µM
- IC50 [2]: 1210 µM

SMILES: CC(C)NC(=O)C[C@@H](NC(=O)/C=C/c1ccccc1)C(=O)O
- IC50 [2]: 2200 µM

SMILES: CCCCNC(=O)C[C@@H](NC(=O)/C=C/c1ccccc1)C(=O)O
- IC50 [2]: 190 µM

SMILES: CCCCNC(=O)C[C@@H](NC(=O)/C=C/c1ccccc1)C(=O)NO
- IC50 [1]: 232 µM
- IC50 [2]: 11.1 µM
- IC50 [3]: 780 µM

SMILES: CCCCCNC(=O)C[C@@H](NC(=O)/C=C/c1ccccc1)C(=O)NO
- IC50 [1]: 197 µM
- IC50 [2]: 17.4 µM

SMILES: O=C(/C=C/c1ccccc1)N[C@H](CC(=O)Nc1cccc2ccccc12)C(=O)O
- IC50 [1]: > 1000 µM
- IC50 [2]: 739 µM

SMILES: O=C(/C=C/c1ccccc1)N[C@H](CC(=O)NCc1ccccc1)C(=O)O
- IC50 [2]: 207 µM

SMILES: CCCCCCCCNC(=O)C[C@@H](NC(=O)/C=C/c1ccccc1)C(=O)O
- IC50 [1]: > 1000 µM
- IC50 [2]: 232 µM

SMILES: O=C(/C=C/c1ccccc1)N[C@H](CC(=O)Nc1ccccc1)C(=O)O
- IC50 [1]: > 1000 µM
- IC50 [2]: 232 µM

SMILES: CC(C)C[C@H](NC(=O)[C@@H](O)[C@H](N)Cc1ccccc1)C(=O)O [UBENIMEX]
- IC50 [3]: 920 µM

More lines, now with the values ahead:

- IC50 [1]: 131 µM
- IC50 [2]: 36 µM
SMILES: CCCNC(=O)C[C@@H](NC(=O)/C=C/c1ccccc1)C(=O)NO

- IC50 [2]: 2050 µM
SMILES: O=C(/C=C/c1ccccc1)N[C@H](CC(=O)Nc1cccc2ccccc12)C(=O)NO

- IC50 [2]: 349 µM
SMILES: O=C(/C=C/c1ccccc1)N[C@H](CC(=O)Nc1ccc(Cl)cc1)C(=O)O

- IC50 [2]: 18.5 µM
SMILES: CCCCCCCCNC(=O)C[C@@H](NC(=O)/C=C/c1ccccc1)C(=O)NO

- IC50 [2]: 115 µM
SMILES: O=C(/C=C/c1ccccc1)N[C@H](CC(=O)Nc1ccccc1)C(=O)NO

- IC50 [2]: 65.1 µM
SMILES: O=C(/C=C/c1ccccc1)N[C@H](CC(=O)NCc1ccccc1)C(=O)NO

- IC50 [2]: 204 µM
SMILES: CCCCCNC(=O)C[C@@H](NC(=O)/C=C/c1ccccc1)C(=O)O

- IC50 [1]: > 1000 µM
- IC50 [2]: 86.6 µM
SMILES: O=C(/C=C/c1ccccc1)N[C@H](CC(=O)Nc1ccccc1Cl)C(=O)NO

- IC50 [1]: 197 µM
- IC50 [2]: 192 µM
SMILES: O=C(/C=C/c1ccccc1)N[C@H](CC(=O)Nc1ccc(Cl)cc1)C(=O)NO

- IC50 [1]: > 1000 µM
- IC50 [2]: 1780 µM
SMILES: O=C(/C=C/c1ccccc1)N[C@H](CC(=O)Nc1cccc([N+](=O)[O-])c1)C(=O)O

- IC50 [2]: 273 µM
SMILES: O=C(/C=C/c1ccccc1)N[C@H](CC(=O)Nc1ccc([N+](=O)[O-])cc1)C(=O)O

- IC50 [2]: 9110 µM
SMILES: CCCNC(=O)C[C@@H](NC(=O)/C=C/c1ccccc1)C(=O)O
